Measurements published in ChEMBL document CHEMBL4342521 (J Med Chem, 2020).
Calls of active or inactive are those of the source. No cut-off for these calls is given here.

What was measured:
[1] = molecular target: Matrix metalloproteinase-9 (Homo sapiens) (UniProt P14780); test: Inhibition of MMP-9 (unknown origin) at 10 to 50 uM incubated for 10 to 15 mins and measured after 2 hrs by fluorescence based assay
Summary of the method: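 MMP-2/MMP-9 in activation buffer with test agent (final 50 and 10 μM), 10–15 min incubation, then fluorogenic substrate added. Incubated 2 h at 37 °C; fluorescence read at 320/405 nm. Kit MMP inhibitor was the positive control.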

[2] = tested on: CCRF-CEM; test: Antiproliferative activity against human CCRF-CEM cells assessed as reduction in cell viability after 48 hrs by CellTiter-Blue assay; type: functional; settings: read-out: LC50 (the source's name)
Summary of the method: (§1)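 Cells grown in RPMI1640 with 10% FBS at 37 °C, 5% CO₂. 5,000–10,000 cells/well were pre-incubated overnight, and a time-zero CellTiter-Blue read was taken. Six 10-fold dilutions (top final 10 μM) were applied for 48 h, followed by 0.125 mg/mL CellTiter-Blue for 2–4 h. Resorufin fluorescence was read at ex 560/em 590 nm. […] Triplicates.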

[3] = tested on: MOLT-4; test: Antiproliferative activity against human MOLT4 cells assessed as reduction in cell viability after 48 hrs by CellTiter-Blue assay; type: functional; settings: MOLT-4, 48 h, read-out: LC50 (the source's name); summary of the method: as §1
[4] = tested on: A549; test: Antiproliferative activity against human A549 cells assessed as reduction in cell viability after 48 hrs by CellTiter-Blue assay; type: functional; settings: A549, 48 h, read-out: LC50 (the source's name); summary of the method: as §1
[5] = tested on: HOP-62; test: Antiproliferative activity against human HOP62 cells assessed as reduction in cell viability after 48 hrs by CellTiter-Blue assay; type: functional; settings: HOP-62, 48 h, read-out: LC50 (the source's name); summary of the method: as §1
[6] = tested on: SF-295; test: Antiproliferative activity against human SF295 cells assessed as reduction in cell viability after 48 hrs by CellTiter-Blue assay; type: functional; settings: SF-295, 48 h, read-out: LC50 (the source's name); summary of the method: as §1
[7] = tested on: U-251; test: Antiproliferative activity against human U251 cells assessed as reduction in cell viability after 48 hrs by CellTiter-Blue assay; type: functional; settings: U-251, 48 h, read-out: LC50 (the source's name)
Summary of the method: (§2)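 NCI-60 panel lines grown in RPMI1640 with 10% FBS at 37 °C, 5% CO₂. Seeded at 5,000–10,000 cells/well and pre-incubated overnight. Exposed for 48 h to six 10-fold dilutions (top final 10 μM), with a time-zero plate read at dosing. CellTiter-Blue (0.125 mg/mL) for 2–4 h, fluorescence 560/590 nm, triplicate curves.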

[8] = tested on: M14; test: Antiproliferative activity against human M14 cells assessed as reduction in cell viability after 48 hrs by CellTiter-Blue assay; type: functional; settings: M14, 48 h, read-out: LC50 (the source's name); summary of the method: as §1
[9] = tested on: SK-MEL-5; test: Antiproliferative activity against human SK-MEL-5 cells assessed as reduction in cell viability after 48 hrs by CellTiter-Blue assay; type: functional; settings: SK-MEL-5, 48 h, read-out: LC50 (the source's name); summary of the method: as §1
[10] = tested on: IGROV-1; test: Antiproliferative activity against human IGROV1 cells assessed as reduction in cell viability after 48 hrs by CellTiter-Blue assay; type: functional; settings: IGROV-1, 48 h, read-out: LC50 (the source's name); summary of the method: as §1
[11] = tested on: OVCAR-4; test: Antiproliferative activity against human OVCAR4 cells assessed as reduction in cell viability after 48 hrs by CellTiter-Blue assay; type: functional; settings: OVCAR-4, 48 h, read-out: LC50 (the source's name); summary of the method: as §1
[12] = tested on: SK-OV-3; test: Antiproliferative activity against human SKOV3 cells assessed as reduction in cell viability after 48 hrs by CellTiter-Blue assay; type: functional; settings: SK-OV-3, 48 h, read-out: LC50 (the source's name); summary of the method: as §1
[13] = tested on: ACHN; test: Antiproliferative activity against human ACHN cells assessed as reduction in cell viability after 48 hrs by CellTiter-Blue assay; type: functional; settings: read-out: LC50 (the source's name); summary of the method: as §1
[14] = tested on: TK-10; test: Antiproliferative activity against human TK10 cells assessed as reduction in cell viability after 48 hrs by CellTiter-Blue assay; type: functional; settings: TK-10, 48 h, read-out: LC50 (the source's name); summary of the method: as §2
[15] = tested on: UO-31; test: Antiproliferative activity against human UO31 cells assessed as reduction in cell viability after 48 hrs by CellTiter-Blue assay; type: functional; settings: UO-31, 48 h, read-out: LC50 (the source's name); summary of the method: as §2
[16] = tested on: RS4-11; test: Antiproliferative activity agaisnt human RS4:11 cells expressing wild type p53/FLT3 assessed as cell death at 10 uM after 48 hrs by CellTiter-blue assay; type: functional, cell-based
[17] = tested on: U-937; test: Antiproliferative activity agaisnt p53 null human U937 cells at 10 uM after 48 hrs by CellTiter-blue assay; type: functional, cell-based
[18] = tested on: MV4-11; test: Induction of apoptosis in human MV4-11 cells harboring wild type p53/FLT3-ITD mutant assessed as cleavage of pro-caspase 3 at 50 to 200 nM after 24 hrs by Western blot analysis; type: functional, cell-based
Summary of the method: (§3)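 Cells (1,500,000 per well) grown 12 h, then drug-treated as specified. Lysed in RIPA buffer, sonicated, centrifuged, protein normalized by BCA. Run on 4–12% Bis-Tris gels in MES, transferred, probed overnight at 4 °C with primary antibodies at 1/1000. Actin served as reference for LC3-II quantitation.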

[19] = tested on: MV4-11; test: Down regulation of FTL3 in human MV4-11 cells harboring wild type p53/FLT3-ITD mutant at 50 to 200 nM after 24 hrs by Western blot analysis; type: functional, cell-based; summary of the method: as §3
[20] = tested on: MV4-11; test: Induction of autophagy in human MV4-11 cells harboring wild type p53/FLT3-ITD mutant assessed as LC-3 degradation at 50 to 200 nM after 24 hrs by Western blot analysis; type: functional, cell-based; summary of the method: as §3
[21] = tested on: MV4-11; test: Down regulation of MDM2 expression in human MV4-11 cells harboring wild type p53/FLT3-ITD mutant at 50 to 200 nM after 24 hrs by Western blot analysis; type: functional, cell-based; summary of the method: as §3
[22] = tested on: HL-60; test: Effect on c-Flip protein degradation in p53 null human HL60 cells harboring wild type FLT3 at 50 to 200 nM after 24 hrs by Western blot analysis; type: functional, cell-based; summary of the method: as §3
[23] = tested on: MV4-11; test: Inhibition of p53 degradation in human MV4-11 cells at 200 nM after 24 hrs in presence of 5 nM bortezomib by Western blot analysis; type: functional, cell-based; summary of the method: as §3
[24] = tested on: MV4-11; test: Induction of apoptosis in human MV4-11 cells assessed as cell death at 200 nM after 24 hrs in presence of 50 uM z-VAD by CellTiter-blue dye based spectrophotometric analysis; type: functional
Summary of the method: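 MV4-11 cells grown 12 h, then given 200 nM test agent alone or with z-VAD, chloroquine (5 μM) or wortmannin (100 nM) for 24 h. Viability by CellTiter-Blue (0.125 mg/mL, 2–4 h), resorufin fluorescence 560/590 nm, compared with t = 0 wells; n = 3.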

Matrix metalloproteinase-9 (Homo sapiens), sequence (P14780 whole entry): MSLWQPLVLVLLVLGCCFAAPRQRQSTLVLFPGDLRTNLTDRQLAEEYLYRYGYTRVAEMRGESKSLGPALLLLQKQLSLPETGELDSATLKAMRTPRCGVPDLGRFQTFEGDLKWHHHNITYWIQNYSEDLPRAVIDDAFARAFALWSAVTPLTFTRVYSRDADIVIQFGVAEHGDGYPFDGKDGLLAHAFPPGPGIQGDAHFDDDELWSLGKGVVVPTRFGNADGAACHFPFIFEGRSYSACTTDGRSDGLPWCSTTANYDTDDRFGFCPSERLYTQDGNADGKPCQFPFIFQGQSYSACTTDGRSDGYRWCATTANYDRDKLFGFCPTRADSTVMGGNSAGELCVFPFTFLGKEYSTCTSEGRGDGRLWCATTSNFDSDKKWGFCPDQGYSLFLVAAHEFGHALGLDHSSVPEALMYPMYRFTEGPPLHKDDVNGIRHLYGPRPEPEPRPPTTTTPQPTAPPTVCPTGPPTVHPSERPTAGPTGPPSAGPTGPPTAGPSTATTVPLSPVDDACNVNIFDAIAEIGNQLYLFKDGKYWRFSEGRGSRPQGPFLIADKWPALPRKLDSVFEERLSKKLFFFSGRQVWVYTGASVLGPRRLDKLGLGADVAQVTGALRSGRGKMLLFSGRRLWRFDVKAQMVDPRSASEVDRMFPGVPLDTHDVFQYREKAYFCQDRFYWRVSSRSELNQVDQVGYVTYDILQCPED

## CCCNNC(=O)/C=C/c1ccc(CNCCc2c(C)[nH]c3ccccc23)cc1.O=C(O)C(F)(F)F
[1]
  inhibition: inactive
[2]
  CC50: > 10 µM
[3]
  CC50: > 10 µM
[4]
  CC50: > 10 µM
[5]
  CC50: > 10 µM
[6]
  CC50: > 10 µM
[7]
  CC50: 4.28 µM
[8]
  CC50: > 10 µM
[9]
  CC50: > 10 µM
[10]
  CC50: > 10 µM
[11]
  CC50: > 10 µM
[12]
  CC50: > 10 µM
[13]
  CC50: > 10 µM
[14]
  CC50: > 10 µM
[15]
  CC50: > 10 µM
[16]
  Activity: Active
[17]
  Activity: Active
[18]
  Activity: Active
[19]
  Activity: Active
[20]
  Activity: Active
[21]
  Activity: Active
[22]
  Activity: Active
[23]
  inhibition: Active
[24]
  Activity: inactive
